System: MS2 coat protein
Experiment: apparent Kd, MS2 coat protein; higher = weaker binding; RNA-MaP array; FMN 200 µM where present
Summary of the method: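 Stalled E. coli RNA polymerase produced the designs on Illumina sequencing-chip clusters. SNAP-549-labelled MS2 coat protein was added from 0.7 or 1.5 nM, doubling to 3 µM, without and then with constant ligand, in 100 mM Tris-HCl pH 7.5, 80 mM KCl, 4 mM MgCl2, BSA, DTT, yeast tRNA and Tween-20. The apparent Kd is the median of filtered per-cluster fits of green signal normalised to red-channel RNA signal and control-cluster median Fmax.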

[1] = designed as: OFF switch for flavin mononucleotide, no ligand
[2] = ligand present: flavin mononucleotide, designed as: OFF switch for flavin mononucleotide
[3] = designed as: ON switch for flavin mononucleotide, no ligand
[4] = ligand present: flavin mononucleotide, designed as: ON switch for flavin mononucleotide

Sequence	apparent Kd [1]	apparent Kd [2]	apparent Kd [3]	apparent Kd [4]
GAGCUAUGAGGAUAUGCAUAUAUGCGGUUUCGUGUGGUACUACAUGAGGAUCACCCAUGUAGAAGGCGUGGCUG	17.2 nM	17 nM		
AUUAUAUUAGGAUAUUCGCUGUGGUACAUGAGGAUCACCCAUGUAUCUGCUUGUAUCAACGAAGAAGGAAUGUGUA	15.5 nM	16.8 nM		
GCGUAACAUGAGGAUCACCCAUGUGCCCGAGAAUUCGGGCCGAGAAGGGUGACCGGUCGUUUGGCACAGGAUAUCGACGUUGUG			31.5 nM	12.7 nM
GGAUAGGAUAGAGGAUAUACGUGCUAGAGAUACUAGCAAAAUUUCCUCACAUGAGGAUCACCCAUGUAGAAGGCUGUCCUAUCG	10.6 nM	193 nM		
UCAGGUGGAGGAUAUACAGCUCGAUCCUGUAAUAAAACGGCACAUGAGGAUCACCCAUGUAGAAGGCCACAAUA	25.7 nM	126 nM		
GACACCGUGUAGAAGGACCAGUGCGCUACUAUGGUAGGAUAUACAUGAGGAUCACCCAUGUGACGGCUUUCGGUGGGAGCAGUG	10.9 nM	19.8 nM		
CUGUUCCGUGUAGGAUAUGCAUAUUCUCAUUAUGCAGAAGGACAUGAGGAUCACCCAUGUAUGUUAUUAUCAUGUGUUACAUGU	31.4 nM	163 nM		
ACCUAUUUGGAGAAGGCCAGAAUGAUUAGGCUAAGGCGUGAUCCUGCAUGGAGGAUAUCCAAAACAUGAGGAUCACCCAUGUUC			130 nM	71.2 nM
AUGUGGUGCGUAGGAUAUCAUUGAAGAAAACCCUGAGAAGGACGUGAGGACAUGAGGAUCACCCAUGUGGAUCACCCAUGUCAU	315 nM	282 nM		
UAUAUUAUUAUAGGAUAUGGAUAUGAUGCAUAUCCAGAAGGGUGAUUAUAAUAUUUUCUGUACAUGAGGAUCACCCAUGUUUAU			141 nM	41.6 nM
CAGCUCUGAGGAUAUCCAUCCUCCUACAUGAGGAUCACCCAUGUUUCCCUCUGGGUUUUCGGAGAAGGCAGUUUUU	248 nM	425 nM		
GGAAUACAUGAGGAUCACCCAUGUAAGGAUAUGCUGAAUAACACGGAAUAAUCGUGCAGCAGAAGGUACAAAGG	145 nM	111 nM		
ACUGUCGCGUGAGGAUAUGGUCUGCAGUGCUGACCAGAAGGCAUGUCGAUAGACAUGAGGAUCACCCAUGUGGUUAGGGCGGCU			619 nM	298 nM
CCCAUGUUAGGAUAUCGGCUCCGCCGUUCCACAUGGCGCUCCGAGAAGGAACAUGAGGAUCACCCAUGUAAAGA	39.1 nM	140 nM		
AAACUCAUUGUCAGGAUAUGUAUUGAAGGAAUCGGACAGAAGGGACAUGAGGAUCACCCAUGUUACUAAGACCC	25.9 nM	74.3 nM		
UGUCGGAGCAGAGGAUAUUACAUGAGGAUCACCCAUGUAUGAACCAAUAGCUGGAAACAGCAAUGUAAGAAGGCUGCUCCGGCA	11.8 nM	186 nM		
GGAUAAUUGAUCCUUUUUUAUUACAUGAGGAUCACCCAUGUGCAGGAUAUCGAUUAUUAUAGUUUCGAGAAGGGCAAGAAUUGU	73.4 nM	276 nM		
CUUUCUUGCAAGGAUAUGCAAUUUAUUAUUUAUGCAGAAGGUGCUACAUGAGGAUCACCCAUGUUUCUGGGUUU	146 nM	208 nM		
ACUCUACAUGAGGAUCACCCAUGUCGAGCCCAUCAAGGAUAUGGGUCUUGAUCGCGGGUGCCAGAAGGUGAUGGUU			43.9 nM	47.1 nM

Sequence	apparent Kd [1]	apparent Kd [2]	apparent Kd [3]	apparent Kd [4]
UAUAUACAUGAGGAUCACCCAUGUAAGGAUAUGCAUUAUUAUUAUUAUUAUUAUUAUAGCAGAAGGUACAAUAU	32.1 nM	31.3 nM		
GACAUGAGGAUCACCCAUGUACAGAUAGAGGAACUCUAAUUGAGAAGGGACUUGAAACAAUCAUGUCAGGAUAUCAGUGGCGAC			86.7 nM	41 nM
UAUGGUUAAGUCAGGAUAUGCUCAUAGAGGUCUGUGCAGAAGGGACAUGAGGAUCACCCAUGUAUGGUCGUGUU	254 nM	237 nM		
AAAUUGGUAGAGGAUAUCGGAUAGGAUUUAUUGCGAGAAGGCUGCACAUGAGGAUCACCCAUGUUCUGUUGGGA	201 nM	280 nM		
UUCCUGUCAGGAUAUGACUAGAUGCACGAAAGUGUUUUUAGUUAGAAGGGACAUGAGGAUCACCCAUGUAGUCC	24.1 nM	40 nM		
CUAAAUCAUGUAGGAUAUGGAUGGCGAAGCUACCCAGAAGGACAUGAGGAUCACCCAUGUCAGAACGUCUGCGUUCAGACGUUG	35.7 nM	217 nM		
UUGAGGUCAGGAUAUGCAUGGCGGGACUUGCGUCGUGGCGUGGAGAAGGGACAUGAGGAUCACCCAUGUGGAGG	129 nM	94.9 nM		
GUAGCUACUAUUAUACAUGAGGAUCACCCAUGUUACAUGGGUAAGGAUAUUGAAGUUAUUAUUAUCAAGAAGGUACUAUGCUAC			570 nM	102 nM
UAAAUUUUAUGAUAUUAUGACAUUAGAAGGCUAUACAUGUUGAUACAUGAGGAUCACCCAUGUAUAGAGGAUAUAGACAAUUAU	44.1 nM	100 nM		
CCGGAAACGGGUAGCUGACAUGAGGAUCACCCAUGUGUAUCACAGGAUAUGGAUCCUAAUUGGAUCCAGAAGGGUGUCAGCUAC			1130 nM	105 nM
GCCAUCAUAUGAGGAUAUGACACCGAAACGGUGUCAGAAGGCAUGUCGAUAGACAUGAGGAUCACCCAUGUUUAGAUGAUGGCA			104 nM	21.5 nM
ACUAGAUGAGGAUAUGCAUGUUUUCAUGUUCUUCUAGAUUAACAUGAGGAUCACCCAUGUAGAAGGCGUCUUUU	21.4 nM	32 nM		
AACAAGCAAGGAUAUACAUGAGGAUCACCCAUGUCGUCUAAACGUACAUGCUACUCUUGUAGAAGGUGCAAAAU	129 nM	537 nM		
GCAUUGAGUGUGAGGAUAUGCUGGUCCUUGGAUCAGCAGAAGGCACAUGAGGAUCACCCAUGUGAAUACAAUGC	20.9 nM	116 nM		
GCAGACGUAGUGAGGAUAUGCUCUACCUCGGUAGAGCAGAAGGCACAUGAGGAUCACCCAUGUGGUUCUUCUGC	28.2 nM	339 nM		
ACAUGGUAGUAGAAGGGUAUUACUUUAGAAUCAACCAUUAGUUUAUUUUAUACAGGAUAUGCUAACAUGAGGAUCACCCAUGUU	10.4 nM	8.25 nM		
AAACAUGUCCGAGGAUAUCUGGAAAUAUUUCCAAGAGAAGGCGGACAUGAGGAUCACCCAUGUCUCUCCUCAUCAAAUCCAAGU	9.36 nM	73.3 nM		
AUGAGUAAAGCAGGAUAUCUAUUGUCUCUGUAACAUGAGGAUCACCCAUGUAGAGAAGGGCUAAUUCUUACUCUUCGGAGUUGA	10.5 nM	10.1 nM		
ACUGCCACAGGAUAUACGAAACUCUUGGGUUCCGCCGUGUGACAUGAGGAUCACCCAUGUAGAAGGGUGGCUUA	606 nM	416 nM		

Sequence	apparent Kd [1]	apparent Kd [2]	apparent Kd [3]	apparent Kd [4]
CGUGUACGAGGAUAUAGAUUGGAUGACAUGAGGAUCACCCAUGUGAUCGAUCUAUUUGGUUUAGAAGGUGUACAUG	13.4 nM	14.2 nM		
AGUGGCUACACAGGAUAUCCCAGCCUCUUGGUGGGAGAAGGGUGAGGUCAGAGACAUGAGGAUCACCCAUGUCUUACAGGAGGA			15.8 nM	8.33 nM
AGCCAAGCAGGAUAUGCACGUAAUAACAUGAGGAUCACCCAUGUGACCGAUUUAUGUUCUGCAGAAGGGCUUGGAA	60.3 nM	63.5 nM		
CGAAACAACACAACGAAGCAGGUACCAGAAGGGACGGCGUCACAUGAGGAUCACCCAUGUUGCAGUCAGGAUAUGGGCCAUCCU			33.1 nM	6.95 nM
GAUCCUUCUGUUAGGAUAUGCUUUGGGCUUCCGCAGCAGAAGGAACAUGAGGAUCACCCAUGUCCAAUACCAUC	42.6 nM	41.8 nM		
AAGAAUAGAAAGAUUAAUAUGAAUACAUGAGGAUCACCCAUGUAGGAUAUGCAGCUGAAUCAGCUGCAGAAGGACAAAAUAAAU	9.15 nM	9.08 nM		
GUAUUUAGAUAAGGAUAUAAGUCUAGGACAUGAGGAUCACCCAUGUGUGUCUUAGAAGGUAUUUGGGUAAUAUUGUUACAGUAA			160 nM	114 nM
AUCAGCUUGUCAGGAUAUACGUCACUGCGUCAGCAGUGUGGUAAGAUCACAUGAGGAUCACCCAUGUAGAAGGGACGAGCUGAU	12.9 nM	321 nM		
UGAAAUCAUGUAGGAUAUGCAUGGCGAAGCUACGCAGAAGGACAUGAGGAUCACCCAUGUUCUAGCUACCGAGUACGGUGGCAA	23.1 nM	121 nM		
GUAUUUAUAUAAGGAUAUAAGUCUAGGACAUGAGGAUCACCCAUGUGUGUCUUAGAAGGUAUAUAGGUAAUACUGUUACAGUAA			86.1 nM	23.6 nM
GCAGCUAAUAUUAUACAUGAGGAUCACCCAUGUUACAUGUGUAAGGAUAUUGAUGUUUAUAUAAACAAGAAGGUACGAAGCUGC			20.5 nM	13.1 nM
ACGAUGUCAGGAUAUCGAUCACGGGUCUGAAGACACGUGUUUGAGAAGGGACAUGAGGAUCACCCAUGUGUCUC	122 nM	314 nM		
ACACUACAUGAGGAUCACCCAUGUCAGGAUAUCGAUAUCACAACUCAUCAACCUCACUCGAGAAGGGACACAUA	24 nM	23.8 nM		
UUCAUCGAUGAAGGAUAUCUAUGUCCAACAUGAGGAUCACCCAUGUUGAGGAUUACCUAUGUGUAGGAGAAGGUCAAUAUGACU			7.03 nM	6.39 nM
UCCAACCCUGUGAGGAUAUCGUCCAUUUUUUGUUACGAGAAGGCACAUGAGGAUCACCCAUGUUUUUUAUUUUU	21.9 nM	134 nM		
UAGAAUCGAGGAUAUACAUGAGGAUCACCCAUGUGUUGCCGCGUGAUGUGUUUGUCAGGUAGAAGGCGAUUAUA	64.4 nM	266 nM		
GAUUGACGACAAUUACAUGAGGAUCACCCAUGUUGUAGGAUGCAGGAUAUGUGGUAUAUUAUUUAACAGAAGGGCAAUAAUUUU			25.8 nM	29.3 nM
GGCGAACGGGCUUACAUGAGGAUCACCCAUGUAGACUCAUGGUAGGAUAUGCUGAACAAAGUUCAGCAGAAGGGCCGGUGAGCU			86.6 nM	46.3 nM

From the EternaBench riboswitch data
